Experimental findings from ChEMBL document CHEMBL1140506, “Molecular design of histone deacetylase inhibitors by aromatic ring shifting in chlamydocin framework” (Bioorg Med Chem, 2007) are described below.

A short description of assay [1]: Induction of wild-type p21 promoter activation in mink Mv1Lu cells after 18 hrs by luciferase assay relative to basal level. It is filed as functional, Neovison vison. The gist of the method: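 Stable Mv1Lu clone (MFLL-9) carrying p21 promoter (2.4 kb genomic fragment)–luciferase reporter, G418-selected. Cells (1 × 10^5) plated 6 h, then exposed 18 h to various drug concentrations. Luciferase activity of lysates measured by luminometer, normalized to lysate protein; concentration giving 10-fold induction over basal level reported as EC1000.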

In another assay the target is Histone deacetylase 1 (Homo sapiens, UniProt Q13547). Nature of the assay: Inhibition of human HDAC1 expressed in 293T cells. In kind it is cell-based.
The next assay concerns the target Histone deacetylase 4 (Homo sapiens, UniProt P56524). Nature of the assay: Inhibition of human HDAC4 expressed in 293T cells. In kind it is cell-based.
The species named for the next assay is Homo sapiens. Nature of the assay: Selectivity for human HDAC4 over human HDAC1. Put shortly: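 Selectivity calculated from IC50 values against FLAG-tagged human HDAC4 and HDAC1, each transiently expressed in 293T cells, anti-FLAG immunopurified and FLAG-peptide eluted. Ac-KGLGK(Ac)-MCA substrate, pH 8.0 Tris buffer with 0.1 mM DTT, 37 °C 30 min. Trypsin development, then AMC fluorescence read.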

The target of assay [2] is T1, Protein deacetylase HDAC6 (Mus musculus, UniProt Q9Z2V5).
T1 sequence (Q9Z2V5 whole entry): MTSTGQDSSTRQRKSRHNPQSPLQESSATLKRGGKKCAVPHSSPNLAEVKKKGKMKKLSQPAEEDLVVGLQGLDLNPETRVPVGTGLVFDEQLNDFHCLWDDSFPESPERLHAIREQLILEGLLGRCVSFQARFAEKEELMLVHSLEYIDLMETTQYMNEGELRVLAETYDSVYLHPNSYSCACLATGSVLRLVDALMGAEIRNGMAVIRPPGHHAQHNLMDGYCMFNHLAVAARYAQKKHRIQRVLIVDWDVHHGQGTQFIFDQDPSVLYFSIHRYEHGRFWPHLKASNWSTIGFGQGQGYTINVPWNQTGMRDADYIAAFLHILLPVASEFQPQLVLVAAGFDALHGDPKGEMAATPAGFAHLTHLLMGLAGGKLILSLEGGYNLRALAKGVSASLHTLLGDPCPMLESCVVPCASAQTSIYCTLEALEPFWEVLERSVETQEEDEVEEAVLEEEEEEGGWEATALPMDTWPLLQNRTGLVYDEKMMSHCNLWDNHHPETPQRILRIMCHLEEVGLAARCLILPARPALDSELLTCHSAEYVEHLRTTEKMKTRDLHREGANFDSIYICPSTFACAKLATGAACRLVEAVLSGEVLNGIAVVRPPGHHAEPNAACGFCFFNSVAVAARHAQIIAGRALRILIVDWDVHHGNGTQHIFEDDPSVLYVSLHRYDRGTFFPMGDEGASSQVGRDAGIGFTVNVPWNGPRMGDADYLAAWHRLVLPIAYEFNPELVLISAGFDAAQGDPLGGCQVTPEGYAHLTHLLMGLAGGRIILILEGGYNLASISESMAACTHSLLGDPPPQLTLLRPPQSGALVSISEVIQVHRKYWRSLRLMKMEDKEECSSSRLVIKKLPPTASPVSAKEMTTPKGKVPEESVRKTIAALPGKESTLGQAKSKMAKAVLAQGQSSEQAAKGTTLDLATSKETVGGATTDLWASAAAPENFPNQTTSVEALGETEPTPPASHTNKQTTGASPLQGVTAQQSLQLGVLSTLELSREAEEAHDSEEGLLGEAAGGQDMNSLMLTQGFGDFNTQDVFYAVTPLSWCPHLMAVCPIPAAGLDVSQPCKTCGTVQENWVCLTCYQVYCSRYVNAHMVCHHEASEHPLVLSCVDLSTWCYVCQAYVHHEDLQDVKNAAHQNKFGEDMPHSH
Nature of the assay: Inhibition of mouse HDAC6 expressed in 293T cells. It is filed as cell-based.

SMILES strings stand for the structures. Non-standard residues stand in square brackets, D forms with d. Residues, ends and D or L forms follow the SMILES beside them. Ahp(7-SS(2-pyridyl)) = N[C@@H](CCCCCSSc1ccccn1)C(=O)O; Aib = CC(C)(N)C(=O)O

Sequence of Histone deacetylase 1 (Q13547 whole entry): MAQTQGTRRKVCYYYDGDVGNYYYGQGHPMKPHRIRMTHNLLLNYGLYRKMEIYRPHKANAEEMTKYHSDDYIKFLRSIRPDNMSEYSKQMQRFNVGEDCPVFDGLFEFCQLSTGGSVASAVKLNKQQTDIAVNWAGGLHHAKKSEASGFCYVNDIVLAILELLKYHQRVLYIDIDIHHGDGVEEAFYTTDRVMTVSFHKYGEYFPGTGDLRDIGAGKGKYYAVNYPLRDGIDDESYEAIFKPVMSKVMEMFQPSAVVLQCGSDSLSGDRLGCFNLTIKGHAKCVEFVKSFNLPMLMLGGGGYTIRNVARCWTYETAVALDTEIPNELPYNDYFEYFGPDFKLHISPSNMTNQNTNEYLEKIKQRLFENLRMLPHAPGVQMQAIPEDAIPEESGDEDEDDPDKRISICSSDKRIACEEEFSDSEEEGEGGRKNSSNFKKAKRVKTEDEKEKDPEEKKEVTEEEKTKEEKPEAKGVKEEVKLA
Sequence of Histone deacetylase 4 (P56524 whole entry): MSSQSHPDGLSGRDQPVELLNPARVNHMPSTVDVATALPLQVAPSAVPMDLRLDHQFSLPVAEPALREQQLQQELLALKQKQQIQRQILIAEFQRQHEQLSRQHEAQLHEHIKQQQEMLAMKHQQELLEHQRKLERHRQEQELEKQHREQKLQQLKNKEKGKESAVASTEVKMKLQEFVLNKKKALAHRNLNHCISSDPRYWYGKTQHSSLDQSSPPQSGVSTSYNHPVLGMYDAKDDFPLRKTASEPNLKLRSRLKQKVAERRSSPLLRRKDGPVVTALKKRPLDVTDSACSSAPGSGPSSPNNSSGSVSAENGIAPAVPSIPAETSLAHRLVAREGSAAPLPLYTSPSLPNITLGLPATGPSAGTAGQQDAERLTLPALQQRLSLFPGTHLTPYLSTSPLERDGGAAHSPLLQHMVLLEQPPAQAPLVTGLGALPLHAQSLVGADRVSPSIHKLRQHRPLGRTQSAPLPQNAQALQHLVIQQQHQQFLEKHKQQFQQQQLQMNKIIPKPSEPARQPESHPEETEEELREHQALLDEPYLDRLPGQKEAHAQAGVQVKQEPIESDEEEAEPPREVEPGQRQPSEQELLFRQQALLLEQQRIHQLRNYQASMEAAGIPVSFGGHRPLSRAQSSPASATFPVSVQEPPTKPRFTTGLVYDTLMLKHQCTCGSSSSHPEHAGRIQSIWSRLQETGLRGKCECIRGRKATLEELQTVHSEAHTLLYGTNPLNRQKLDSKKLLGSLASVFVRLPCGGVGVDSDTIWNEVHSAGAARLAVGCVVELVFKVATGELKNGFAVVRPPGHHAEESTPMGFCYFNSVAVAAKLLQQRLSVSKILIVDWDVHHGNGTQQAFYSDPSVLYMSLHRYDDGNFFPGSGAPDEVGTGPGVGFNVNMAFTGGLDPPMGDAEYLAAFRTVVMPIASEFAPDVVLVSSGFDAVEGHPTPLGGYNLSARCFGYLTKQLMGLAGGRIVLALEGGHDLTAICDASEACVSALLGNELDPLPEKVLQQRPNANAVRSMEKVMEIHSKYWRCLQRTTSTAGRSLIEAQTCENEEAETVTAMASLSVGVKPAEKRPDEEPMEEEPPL

Consider `C[C@@H]1NC(=O)C(C)(C)NC(=O)[C@H](CCCCCSSc2ccccn2)NC(=O)[C@H]2Cc3ccccc3CN2C1=O` [listing 1 of 2 here], for which the EC1000 in assay [1] was 200 nM.
Turning to `CC1(C)NC(=O)[C@H](CCCCCSSc2ccccn2)NC(=O)[C@H]2CCCN2C(=O)[C@H](CCc2ccccc2)NC1=O`, the IC50 on Histone deacetylase 1 is 6.2 nM; at Histone deacetylase 4, 3.2 nM; in assay [2], 36 nM. The same compound came in with an EC1000 in assay [1] of 320 nM. For the same compound, the Ratio IC50 in the assay filed under Homo sapiens stood at 1.9.
Take `CC1(C)NC(=O)[C@H](CCCCCSSc2ccccn2)NC(=O)[C@H]2CCCN2C(=O)[C@H](c2ccccc2)NC1=O`: the IC50 against Histone deacetylase 1 was determined as 88 nM; against Histone deacetylase 4 it was 56 nM; in assay [2] it was 86 nM. Moreover, the EC1000 in assay [1] is recorded as 7400 nM. In the assay listed under Homo sapiens, the Ratio IC50 came out at 1.5.
`CC1(C)NC(=O)[C@H](CCCCCSSc2ccccn2)NC(=O)[C@H]2CCCN2C(=O)[C@H](Cc2ccccc2)NC1=O` (cyclo([Aib]F[dP][Ahp(7-SS(2-pyridyl))])): the IC50 was 3.9 nM at Histone deacetylase 1, 1.8 nM against Histone deacetylase 4 and 40 nM in assay [2]. Besides, the EC1000 in assay [1] was determined as 45 nM. Further, the Ratio IC50 in the assay listed under Homo sapiens worked out at 2.1.
Turning to `CC1(C)NC(=O)[C@H](CCCCCSSc2ccccn2)NC(=O)[C@H]2CCCN2C(=O)[C@H](CCCc2ccccc2)NC1=O`, the values for the IC50 (at Histone deacetylase 1; against Histone deacetylase 4; in assay [2]) were 5.3 nM, 2.7 nM and 43 nM, respectively. This compound also had an EC1000 in assay [1] of 110 nM. For the same compound, in the assay filed under Homo sapiens, the Ratio IC50 was 1.9.
Take `C[C@H]1CN2Cc3ccccc3C[C@@H]2C(=O)N[C@@H](CCCCCSSc2ccccn2)C(=O)NC(C)(C)C(=O)N1`: the Ratio IC50 in the assay listed under Homo sapiens is 1.1.
Take `C[C@@H]1NC(=O)[C@](C)(Cc2ccccc2)NC(=O)[C@H](CCCCCSSc2ccccn2)NC(=O)[C@H]2CCCN2C1=O`: the IC50 amounted to 3.7 nM against Histone deacetylase 1, 2.2 nM at Histone deacetylase 4 and 56 nM in assay [2]. In addition, in assay [1], the EC1000 stood at 550 nM. Further, the Ratio IC50 in the assay filed under Homo sapiens is 1.6.
On the same counts, the results for `C[C@@H]1NC(=O)[C@@](C)(Cc2ccccc2)NC(=O)[C@H](CCCCCSSc2ccccn2)NC(=O)[C@H]2CCCN2C1=O` are 170 nM, 70 nM, 71 nM, 25600 nM and 2.4.
Turning to `C[C@@H]1NC(=O)C(C)(C)NC(=O)[C@H](CCCCCSSc2ccccn2)NC(=O)[C@H]2Cc3ccccc3CN2C1=O` [listing 2 of 2 here], the IC50 against Histone deacetylase 1 worked out at 4.7 nM; against Histone deacetylase 4, 4.2 nM; in assay [2] it was 29 nM.
In the case of `CC1(C)NC(=O)[C@H](CCCCCSSc2ccccn2)NC(=O)[C@H]2CCCN2C(=O)[C@H](COCc2ccccc2)NC1=O`, the IC50 was determined as 3.2 nM on Histone deacetylase 1, 1.6 nM against Histone deacetylase 4 and 24 nM in assay [2]. For the same compound, the EC1000 in assay [1] is listed as 72 nM. For the same compound, the Ratio IC50 in the assay filed under Homo sapiens stood at 2.
As to `C[C@@H]1NC(=O)[C@]2(CCc3ccccc32)NC(=O)[C@H](CCCCCSSc2ccccn2)NC(=O)[C@H]2CCCN2C1=O`, the concentration for half-maximal inhibition (IC50) at Histone deacetylase 1 was 36 nM; against Histone deacetylase 4 it was 25 nM; in assay [2], 33 nM. The same compound gave an EC1000 in assay [1] of 2000 nM. Also, the Ratio IC50 in the assay filed under Homo sapiens stood at 1.4.
As for `C[C@@H]1NC(=O)C2(Cc3ccccc3C2)NC(=O)[C@H](CCCCCSSc2ccccn2)NC(=O)[C@H]2CCCN2C1=O`, the half-maximal inhibitory concentration (IC50) at Histone deacetylase 1 was found to be 2 nM; against Histone deacetylase 4 it was 1.6 nM; in assay [2], 8.8 nM. The EC1000 in assay [1] turned out to be 140 nM. Moreover, the Ratio IC50 in the assay filed under Homo sapiens stood at 1.2.
On the same counts, the results for `C[C@@H]1NC(=O)C(C)(C)NC(=O)[C@H](CCCCCSSc2ccccn2)NC(=O)[C@H]2CCCN2C1=O` are 9.4 nM, 5.2 nM, 43 nM, 750 nM and 1.8.
On to `CC1(C)NC(=O)[C@H](CCCCCSSc2ccccn2)NC(=O)[C@H]2CCCN2C(=O)[C@H](CO)NC1=O`, for which the values for the IC50 (against Histone deacetylase 1; at Histone deacetylase 4; in assay [2]) were 6.4 nM, 4 nM and 26 nM, respectively. Also, in assay [1], the EC1000 stood at 580 nM. Besides, in the assay filed under Homo sapiens, the Ratio IC50 is 1.6.
In the case of `C[C@@H]1NC(=O)[C@@]2(CCc3ccccc32)NC(=O)[C@H](CCCCCSSc2ccccn2)NC(=O)[C@H]2CCCN2C1=O`, the 50% inhibitory concentration (IC50) against Histone deacetylase 1 stood at 2.7 nM; against Histone deacetylase 4, 2.4 nM; in assay [2] it was 12 nM. In addition, the EC1000 in assay [1] is 55 nM. For the same compound, the Ratio IC50 in the assay filed under Homo sapiens stood at 1.1.
